Assay results: ChEMBL document CHEMBL5634162, “Cyclohexylalanine-Containing α-Helical Amphipathic Peptide Targets Cardiolipin, Rescuing Mitochondrial Dysfunction in Kidney Injury” (J Med Chem, 2024)
Calls of active or inactive are those of the source. The rule behind the calls is not given here. Where a SMILES comes first, the peptide text is derived from it. Bridges are numbered along the chain shown (N, C = ends). Roman numbers before positions name the chains, in order. [ ]: non-standard residue; d: D form. The star is where a group is joined. 5TAMRA = CN(C)c1ccc2c(c1)Oc1cc(N(C)C)ccc1C21OC(=O)c2cc(C(=O)*)ccc21; Cha = N[C@@H](CC1CCCCC1)C(=O)O

Assays:
[1] = Drug localization in mitochondria of human HeLa cells at EC50 incubated for 3 hrs by fluorescence based assay; format: ADME
[2] = Toxicity in C57BL/6 mouse model of colistin-induced nephrotoxicity assessed as animal survival at 1 mg/kg, ip administered once every other day measured for 7 days; format: organism-based; conditions: in vivo, 168 h, time 7 day
Summary of the method: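 Male C57BL/6 mice got colistin 20 mg/kg SC daily for 7 days, with peptide 1 mg/kg intraperitoneally every other day; groups of n = 5. Survival was tracked by Kaplan–Meier and compared by log-rank (Mantel–Cox) test.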

Epithelial cell [3] = experiment: Inhibition of H2O2-induced intracellular ROS level in human tubular epithelial cells at 20 to 60 nM pretreated for 3 hrs followed by H2O2 addition measured after 30 mins by H2DCFDA staining based analysis; format: functional; conditions: dose 20-60 nM
Summary of the method: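 hTECs seeded, 24 h later given peptide 3 h, then H2O2 1 mM for 30 min; H2DCFDA 25 μM for 30 min, washed, read in HBSS on plate reader at 37 °C (Ex/Em 485/535 nm).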

Mus musculus [4] = experiment: Protection against […] C57BL/6 mouse model assessed as decrease in NGAL level at 1 mg/kg, ip administered thrice a week prior to induction of bilateral ischemia-reperfusion injury measured after 6 days by IHC analysis; format: functional, organism-based; conditions: time 6.0 day
[5] = Drug uptake in CCCP-damaged mitochondria of human HeLa cells at 100 nM by MitoTracker probe based assay; format: ADME; conditions: 16 min, 0.1 µM, TDE = time-dependent effect
Summary of the method: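 HeLa cells given TAMRA-labelled peptide 100 nM for 3 h with MitoTracker staining; mitochondria damaged with 20 μM CCCP (30 min) or by CCCP during time-lapse confocal imaging. Red/green Pearson r calculated.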

Mus musculus [6] = experiment: Protection against colistin-induced nephrotoxicity in C57BL/6 mouse model assessed as increase in SOD-1 level at 1 mg/kg, ip administered once every other day measured after 7 days by IHC analysis; format: functional, organism-based; conditions: time 7.0 day
Summary of the method: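 Male C57BL/6 mice, 7 weeks: colistin 20 mg/kg sc daily for 7 days, peptide 1 mg/kg ip once every other day, n = 5 per group. Day-7 kidney sections, citrate antigen retrieval, immunohistochemistry with HRP polymer secondary and hematoxylin counterstain; PAS and Masson's trichrome for damage.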

Mus musculus [7] = experiment: Protection against […] C57BL/6 mouse model assessed as reduction in inflammatory cell infiltration at 1 mg/kg, ip administered thrice a week prior to induction of bilateral ischemia-reperfusion injury measured after 6 days by IHC analysis; format: functional, organism-based; conditions: time 6.0 day
Mus musculus [8] = experiment: Protection against colistin-induced nephrotoxicity in C57BL/6 mouse model assessed as reduction in tubular dilation at 1 mg/kg, ip administered once every other day measured after 7 days by […] analysis; format: functional, organism-based; conditions: time 7.0 day
Summary of the method: (§1)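 Seven-week-old male C57BL/6 mice got colistin 20 mg/kg SC daily for 7 days plus peptide 1 mg/kg intraperitoneally every other day; groups of n = 5 (control, colistin, colistin + peptide). Kidneys were taken at day 7. Cytochrome C was detected by immunohistochemistry (citrate antigen retrieval, HRP-polymer detection, hematoxylin counterstain). Sections were also stained with PAS and Masson's trichrome to score histologic damage and fibrosis.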

HeLa = experiment: Induction of H2O2-reduced mitochondrial membrane potential in human HeLa cells incubated for 3 hrs followed by H2O2 addition for 1 hr by fluorescence based analysis; format: functional, cell-based; conditions: dose 10-30 nM, time 4.0 hrs
Summary of the method: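 HeLa cells given peptide 3 h then 1 mM H2O2 for 1 h; TMRE 600 nM for 15 min, washed, fluorescence read in HBSS at 37 °C (Ex/Em 525/575 nm).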

Mus musculus [9] = experiment: Protection against […] C57BL/6 mouse model assessed as reduction in cast formation at 1 mg/kg, ip administered thrice a week prior to induction of bilateral ischemia-reperfusion injury measured after 6 days by IHC analysis; format: functional, organism-based; conditions: time 6.0 day
Mus musculus [10] = experiment: Protection against colistin-induced nephrotoxicity in C57BL/6 mouse model assessed as reduction in blood creatinine level at 1 mg/kg, ip administered once every other day measured upto 7 days; format: functional, organism-based; conditions: time <= 7.0 day
Summary of the method: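 Male C57BL/6 mice, 7 weeks: colistin 20 mg/kg sc daily for 7 days, peptide 1 mg/kg ip every other day, n = 5 per group. BUN by autoanalyzer and creatinine by modified Jaffe reaction after 7 days; mean ± SEM.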

Mus musculus [11] = experiment: Protection against […] C57BL/6 mouse model assessed as reduction in serum BUN level at 1 mg/kg, ip administered thrice a week prior to induction of bilateral ischemia-reperfusion injury measured after 6 days; format: functional, organism-based; conditions: time 6.0 day
Mus musculus [12] = experiment: Protection against colistin-induced nephrotoxicity in C57BL/6 mouse model assessed as reduction in tubular casts at 1 mg/kg, ip administered once every other day measured after 7 days by […] analysis; format: functional, organism-based; conditions: time 7.0 day; summary of the method: as §1
Epithelial cell [13] = experiment: Reversal of H2O2-induced IL-1beta mRNA level in human tubular epithelial cells at 10 to 100 nM by qPCR analysis; format: functional, cell-based; conditions: dose 10-100 nM
Mus musculus [14] = experiment: Protection against […] C57BL/6 mouse model assessed as reduction in tubular damage at 1 mg/kg, ip administered thrice a week prior to induction of bilateral ischemia-reperfusion injury measured after 6 days by IHC analysis; format: functional, organism-based; conditions: time 6.0 day
[15] = Drug localization in lysosomes of human HeLa cells at 100 nM incubated for 3 hrs in presence of CCCP by NAO probe based analysis; format: ADME, subcellular, Lysosome; conditions: 0.1 µM
Summary of the method: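 HeLa cells given TAMRA-labelled peptide 100 nM for 3 h and cardiolipin stained with NAO (100 nM, 1 h), with or without 20 μM CCCP for 30 min; LysoTracker 50 nM. Confocal images, Pearson r from five independent images (63×) per condition.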

Mus musculus [16] = experiment: Protection against […] C57BL/6 mouse model assessed as decrease in serum BUN level at 1 mg/kg, ip measured after 23 hrs; format: functional, organism-based

## CC(=O)N[C@@H](CC1CCCCC1)C(=O)N[C@H]1CSSC[C@@H](C(=O)N[C@@H](CCCNC(=N)N)C(N)=O)NC(=O)[C@H](CC2CCCCC2)NC(=O)[C@H](CCCNC(=N)N)NC(=O)[C@H](CCCNC(=N)N)NC(=O)[C@H](CC2CCCCC2)NC(=O)[C@H](CC(C)C)NC(=O)[C@H](CCCNC(=N)N)NC(=O)[C@@H](NC(=O)[C@H](CC2CCCCC2)NC(=O)c2ccc3c(c2)C(=O)OC32c3ccc(N(C)C)cc3Oc3cc(N(C)C)ccc32)CSSC[C@@H](C(=O)N[C@@H](CCCNC(=N)N)C(N)=O)NC(=O)[C@H](CC2CCCCC2)NC(=O)[C@H](CCCNC(=N)N)NC(=O)[C@H](CCCNC(=N)N)NC(=O)[C@H](CC2CCCCC2)NC(=O)[C@H](CC(C)C)NC(=O)[C@H](CCCNC(=N)N)NC1=O (I: Ac-[Cha]CRL[Cha]RR[Cha]CR-NH2 / II: 5TAMRA-[Cha]CRL[Cha]RR[Cha]CR-NH2; disulfide I:2-II:9, I:9-II:2)
[1]
  Drug uptake: 53%
[2]
  Activity: Non-Toxic
Epithelial cell [3]
  inhibition: Active
Mus musculus [4]
  Activity: Active
[5]
  Drug uptake: Tde
Mus musculus [6]
  Activity: Active
Mus musculus [7]
  Activity: Active
Mus musculus [8]
  Activity: Active
HeLa
  Activity: Dose-Dependent Effect
Mus musculus [9]
  Activity: Active
Mus musculus [10]
  Activity: Active
Mus musculus [11]
  Activity: Active
Mus musculus [12]
  Activity: Active
Epithelial cell [13]
  Activity: Active
Mus musculus [14]
  Activity: Active
[15]
  Drug uptake: Active
Mus musculus [16]
  Activity: Active
